Experimental data: publication PMC4425738 (Journal of controlled release : official journal of the …, 2014)

Tested on: Human adult epidermal keratinocytes
Assay: Cell internalization in vitro
Type: cell-based
In short: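 FITC-labelled peptide carrier (1, 4, 7 or 10 mg/mL in medium; 30 or 120 min) on keratinocytes seeded on poly-D-lysine glass dishes, grown 24 h in supplemented EpiLife at 37 °C, 5% CO2. Free-carrier arm: 0.1 mg/mL labelled peptide, 15 min, ± 10 mg/mL unlabelled carrier. Medium-only control. Hoechst 33342 nuclear stain, Trolox-HBSS washes, ethidium bromide to exclude dead cells, then confocal imaging. Mean ± SD.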

FITC-AC-TGSTQHQ-CG, Disulfide Bridge 2–10 (disulfide) [FITC-SPACE peptide]
increase of uptake by addition of free SPACE peptide (15 min, 0.1 mg/mL FITC-SPACE peptide with vs without 10 mg/mL unlabeled SPACE peptide, mean ± SD n=3): 3.9±1.5 fold | intracellular localization (15 min, 0.1 mg/mL, absence of excess free SPACE peptide): localized primarily in punctate spots | intracellular localization (15 min, 0.1 mg/mL, with 10 mg/mL free SPACE peptide): cytoplasmic localization | intracellular localization (120 min, concentrations of 1–4 mg/mL): punctate fluorescent spots | intracellular localization (120 min, higher concentrations (7, 10 mg/mL)): diffused throughout the cytoplasm
